Measurements as given in ChEMBL document CHEMBL5344432, “Identification of a Dual Autophagy and REV-ERB Inhibitor with in Vivo Anticancer Efficacy” (J Med Chem, 2024).
pEC50: −log10 of the molar value. Converted amounts (≈) assume the structure as drawn. The source made the active and inactive calls. The calls are words filed in the database; no cut-off is given here.

Legend:
[1] = test system: BT-474; assay: Cytotoxicity against human BT-474 cells; assay type: functional
Outline: (§1)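 BT-474 breast cancer cells and nontumorigenic HMECs treated 48 h with concentrations up to 30 μM. CC50 derived from concentration–response viability plots. Values >30 μM assigned when viability fell by less than 50% of vehicle at 30 μM. Mean ± SEM, n ≥ 3.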

[2] = (§2) Cytotoxicity against HMECs; assay type: toxicity, cell-based, HMEC; conditions: human, HMEC cells; outline: as §1
[3] = Aqueous kinetic solubility of the compound in PBS at pH 7.4 at 250 uM incubated for 24 hrs by UPLC/MS analysis; assay type: physicochemical; conditions: read-out: Kinetic_solubility
Outline: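 Kinetic solubility measured in phosphate-buffered saline, pH 7.4. Mean of at least two independent experiments, each run in two technical replicates.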

[4] = Metabolic stability in mouse liver microsomes assessed as parent compound remaining preincubated for 15 mins followed by NADPH addition and measured after 1 hr by LC-MS/MS analysis; assay type: ADME, Microsome; conditions: time 75 min, read-out: Stability
Outline: (§3)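 Microsomal stability assessed in mouse, human, rat or dog liver microsomes with NADPH cofactor. Half-life and percent parent remaining at 60 and 120 min reported. Mean of at least two independent experiments, each in two technical replicates.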

[5] = Metabolic stability in mouse liver microsomes assessed as parent compound remaining preincubated for 15 mins followed by NADPH addition and measured after 2 hrs by LC-MS/MS analysis; assay type: ADME, Microsome; conditions: time 135 min, read-out: Stability; outline: as §3
[6] = Metabolic stability in human liver microsomes assessed as half life preincubated for 15 mins followed by NADPH addition and measured after 1 to 2 hrs by LC-MS/MS analysis; assay type: ADME, Microsome; conditions: liver microsomes, time 75-135 min; outline: as §3
[7] = Metabolic stability in human liver microsomes assessed as parent compound remaining preincubated for 15 mins followed by NADPH addition and measured after 1 hr by LC-MS/MS analysis; assay type: ADME, Microsome; conditions: time 75 min, read-out: Stability; outline: as §3
[8] = Metabolic stability in human liver microsomes assessed as parent compound remaining preincubated for 15 mins followed by NADPH addition and measured after 2 hrs by LC-MS/MS analysis; assay type: ADME, Microsome; conditions: time 135 min, read-out: Stability; outline: as §3
[9] = Metabolic stability in mouse liver microsomes assessed as half life preincubated for 15 mins followed by UDPGA addition and measured after 2 hrs by LC-MS/MS analysis; assay type: ADME, Microsome; conditions: time 135 min
Outline: (§4)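 Mouse and human liver microsomes incubated with UDPGA cofactor. Half-life and percent parent remaining at 120 min reported. Mean of at least two independent experiments, each in two technical replicates.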

[10] = Metabolic stability in human liver microsomes assessed as parent compound remaining preincubated for 15 mins followed by UDPGA addition and measured after 2 hrs by LC-MS/MS analysis; assay type: ADME, Microsome; conditions: time 135 min, read-out: Stability; outline: as §4
[11] = Metabolic stability in rat liver microsomes assessed as half life preincubated for 15 mins followed by NADPH addition and measured after 1 to 2 hrs by LC-MS/MS analysis; assay type: ADME, Microsome; conditions: time 75-135 min; outline: as §3
[12] = Metabolic stability in dog liver microsomes assessed as half life preincubated for 15 mins followed by NADPH addition and measured after 1 to 2 hrs by LC-MS/MS analysis; assay type: ADME, Canis lupus familiaris, Microsome; conditions: time 75-135 min; outline: as §3
[13] = test system: MDA-MB-231; assay: Cytotoxicity against human MDA-MB-231 cells; assay type: functional
Outline: (§5)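 Human cancer lines (A375, MDA-MB-231, OMM-1, UPMM-2, CAPAN-2, HepG2, HT-29, HCT116) treated up to 30 μM. CC50 derived from concentration–response viability plots. Mean ± SEM, n ≥ 6. Two-tailed unpaired t test used between compounds.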

[14] = test system: A-375; assay: Cytotoxicity against human A-375 cells; assay type: functional; outline: as §5
[15] = Cytotoxicity against human OMM-1 cells; assay type: functional; outline: as §5
[16] = Cytotoxicity against human UPMM-2 cells; assay type: functional; outline: as §5
[17] = test system: Capan-2; assay: Cytotoxicity against human Capan-2 cells; assay type: functional; outline: as §5
[18] = test system: HepG2; assay: Cytotoxicity against human HepG2 cells; assay type: functional; outline: as §5
[19] = test system: HT-29; assay: Cytotoxicity against human HT-29 cells; assay type: functional; outline: as §5
[20] = test system: HCT-116; assay: Cytotoxicity against human HCT-116 cells; assay type: functional; outline: as §5
[21] = Inhibition of REV-ERBbeta (unknown origin) transcription expressed in HEK293 cells incubated for 24 hrs by gaussia luciferase based assay; assay type: cell-based; conditions: Homo sapiens, HEK293, 24 h
Outline: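 HEK-293 cells cotransfected with REV-ERBβ and a luciferase reporter driven by two repeats of a REV-ERB response element (RevRE) consensus, then treated across a concentration range. Luciferase activity is expressed as fold of DMSO vehicle, mean ± SEM, n = 6, and EC50 is taken from the concentration-response curve. A parallel reporter carrying a mutated RevRE served as a specificity control.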

[22] = test system: A375 (human); assay: Inhibition of autophagy in human A375 cells expressing EGFP-LC3B assessed as increase in LC3-II protein level at 2.5 uM after 24 hrs by immunoblotting analysis
[23] = Metabolic stability in mouse liver microsomes assessed as half-life preincubated for 15 mins followed by UDPGA addition and measured after 2 hrs by LC-MS/MS analysis
[24] = test system: A375 (human); assay: Inhibition of autophagy in human A375 cells expressing EGFP-LC3B assessed as accumulation of autophagosome after 24 hrs by Hoechst 33342 staining based fluorescent microscopy analysis; conditions: dose 1.25-5 µM
[25] = test system: HMEC; assay: as §2; assay type: toxicity, cell-based; conditions: human, hmec; outline: as §1
[26] = Metabolic stability in mouse liver microsomes assessed as half life preincubated for 15 mins followed by NADPH addition and measured after 1 to 2 hrs by LC-MS/MS analysis; assay type: ADME, Microsome; conditions: liver microsomes, time 75-135 min; outline: as §3
[27] = Metabolic stability in rat liver microsomes assessed as parent compound remaining preincubated for 15 mins followed by NADPH addition and measured after 1 to 2 hrs by LC-MS/MS analysis; assay type: ADME, Microsome; conditions: time 75-135 min; outline: as §3
[28] = Metabolic stability in dog liver microsomes assessed as parent compound remaining preincubated for 15 mins followed by NADPH addition and measured after 1 to 2 hrs by LC-MS/MS analysis; assay type: ADME, Canis lupus familiaris, Microsome; conditions: time 75-135 min; outline: as §3

solubility kinetic at 24 h, 250 µM [3] [µM] | remaining at 1 h [4] [%] | remaining at 2 h [5] [%] | half-life [6] [h] | remaining at 1 h [7] [%] | remaining at 2 h [8] [%] | half-life [9] [h] | remaining at 2 h [10] [%] | t1/2 at 2 h [23] [h] | Structure (SMILES) | CC50 [1] [µM] | also measured
235 (≈ 89.4 µg/mL) | 66 | 39 | > 2 | 79 | 50 | > 2 | > 95 | > 2 | CN1CCC(Cc2cccc(CNC3(c4ccc(F)cc4)CCCC3)c2)CC1 | 5.93 | CC50 [2]: > 30 µM; t1/2 ([11]; microsomes): 0.733 h; t1/2 ([12]; microsomes): 0.933 h; CC50 [13]: 7.42 µM; CC50 [14]: 5.67 µM; CC50 [15]: 2.28 µM; CC50 [16]: 1.91 µM; CC50 [17]: > 30 µM; CC50 [18]: 2.8 µM; CC50 [19]: 18.9 µM; CC50 [20]: 13.5 µM; pEC50 [21]: 5.42; inhibition [22]: Active; inhibition [24]: Dose-Dependent Effect
245 (≈ 94.2 µg/mL) | 82 | 74 | > 2 | 75 | 54 | > 2 | 95 | > 2 | Fc1ccc(C2(NCc3cc(CC4CCNCC4)ccc3F)CCCC2)cc1 | 2.29 | CC50 [25]: 17.2 µM; half-life [26]: > 2 h; half-life ([11]; liver microsomes): > 1 h; half-life ([12]; liver microsomes): > 1 h; Stability [27]: 75%; Stability [28]: 83%
